The text below walks through data of PubChem BioAssay.

Active and inactive are the calls of the source.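 Rule for the calls, unless noted: active = GFP response above 150% of the DMSO level; inconclusive = fewer than 70 events counted for a yeast strain; inactive = the rest.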

Assay [1] in a line: hit retest on RPL19A-GFP reporter strain – cell-based, S. cerevisiae, flow cytometry, cherry picks, mother/daughter gates, confirmation (AID 2270;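 active = GFP response below 50% of the DMSO control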). The following applies: 3 h, at 10 µM, stronger effect = lower value, 100 = same GFP as DMSO wells.
Assay [2] can be described thus: yeast TOR pathway reporter LAP4-GFP change – cell-based, cherry picks, flow cytometry, mother/daughter gates, confirmation (AID 2271;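 active = GFP response above 150% of the DMSO control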;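 note: ratio of sample to DMSO plate mean so 100% equals DMSO level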). The following applies: S. cerevisiae LAP4-GFP strain, 3 h, at 10 µM, stronger effect = higher value, 100 means same as DMSO control. In outline: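 System: GFP-fusion yeast strain | Input: Yeast cells seeded at OD600 of 0.2 | Technique: HT flow cytometry, GFP fluorescence channel | Read-out: % GFP response vs DMSO | Dosing: Single test-compound dose, 10 µM final | Controls: Positive rapamycin (400 ng/mL), negative DMSO | Times: 3 h treatment at 30 °C with rotation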
On the technique in general: Flow cytometry measures light scatter and fluorescence of single cells or particles in a stream.

The nature of assay [3]: TOR pathway reporter MEP2-GFP, retest of hits – S. cerevisiae, flow cytometry GFP, cherry picks, confirmation (AID 2272;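 active = GFP response above 150% of the DMSO control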;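 note: ratio of well signal to plate DMSO mean so 100% equals DMSO level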). The conditions noted are these: S. cerevisiae MEP2-GFP strain, 3 h, at 10 µM, stronger effect = higher value.
A short description of assay [4]: yeast AGP1-GFP fluorescence change, single-dose – cell-based, flow cytometry, S. cerevisiae, cherry picks, confirmation (AID 2273).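 Note: median GFP channel fluorescence over the whole cell population gate.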 The conditions noted are these: S. cerevisiae AGP1-GFP strain, 3 h, at 10 µM.
A short description of assay [5]: TOR pathway CIT2 reporter hit retest – S. cerevisiae, GFP fusion, cherry picks, mother/daughter gates, confirmation (AID 2274). The conditions noted are these: S. cerevisiae CIT2-GFP strain, flow cytometry, 3 h, at 10 µM, stronger effect = higher value.
[6] abbreviates: measured here: daughter cell gate.
Where [7] appears, read: measured here: mother cell gate.
The mark [8] stands for this setting: measured here: daughter cell gate response.
Where [9] appears, read: measured here: mother cell gate response.

Regarding `COc1ccccc1C(=O)NNC(=O)C(=O)Nc1cccc(Cl)c1C`, the GFP response vs DMSO was 106% (inactive) in assay [1], 111% in assay [1] (setting [6]), 101% in assay [1] (setting [7]) and 116% (inactive) in assay [3]. Besides, the GFP response relative to DMSO was 112% (inactive) in assay [2], 118% in assay [2] (setting [8]) and 109% in assay [2] (setting [9]). For the same molecule, the GFP response, % of DMSO in assay [4] was 109% (inactive); in assay [5], 119% (inactive); in assay [5] (setting [6]), 122%; in assay [5] (setting [7]) it was 113%.

With `COC(=O)c1ccc2nc(Nc3nc4ccc(F)cc4s3)sc2c1`, the GFP response vs DMSO was 101% (inactive) in assay [1], 101% in assay [1] (setting [6]), 102% in assay [1] (setting [7]) and 97.8% (inactive) in assay [3]. Moreover, the GFP response relative to DMSO in assay [2] was 81.8% (inactive); in assay [2] (setting [8]), 84.8%; in assay [2] (setting [9]), 86%. The GFP response, % of DMSO in assay [4] is 97% (inactive); in assay [5], 108% (inactive); in assay [5] (setting [6]), 105%; in assay [5] (setting [7]) it was 109%.

As for `C(=N\Nc1nc(-c2cccnc2)nc2ccccc12)/c1ccccc1`, the GFP response vs DMSO was 101% (inactive) in assay [1], 101% in assay [1] (setting [6]), 102% in assay [1] (setting [7]) and 102% (inactive) in assay [3]. Moreover, the results for the GFP response relative to DMSO in assay [2], in assay [2] (setting [8]) and in assay [2] (setting [9]) were 99.2% (inactive), 99.2% and 98.3%, respectively. For the same molecule, the GFP response, % of DMSO in assay [4] is 95.6% (inactive); in assay [5], 104% (inactive); in assay [5] (setting [6]) it was 105%; in assay [5] (setting [7]), 103%.

In the case of `CCOc1ccccc1N1C(=O)CC(Sc2ncccc2C(=O)O)C1=O` (stereo unspecified), the GFP response vs DMSO in assay [1] is 101% (inactive); in assay [1] (setting [6]) it was 99%; in assay [1] (setting [7]), 102%; in assay [3] it was 120% (inactive). Further, the GFP response relative to DMSO in assay [2] was 106% (inactive); in assay [2] (setting [8]), 106%; in assay [2] (setting [9]), 107%. Moreover, the GFP response, % of DMSO in assay [4] is 98.5% (inactive); in assay [5] it was 103% (inactive); in assay [5] (setting [6]), 105%; in assay [5] (setting [7]) it was 102%.

For the molecule `CCN(CC)Cc1csc2ccc(Br)cc12`, the GFP response vs DMSO was 98.4% (inactive) in assay [1], 97.8% in assay [1] (setting [6]), 98.2% in assay [1] (setting [7]) and 102% (inactive) in assay [3]. In addition, the results for the GFP response relative to DMSO in assay [2], in assay [2] (setting [8]) and in assay [2] (setting [9]) were 96.2% (inactive), 97.2% and 99.3%, respectively. The GFP response, % of DMSO in assay [4] was 100% (inactive); in assay [5], 97.8% (inactive); in assay [5] (setting [6]), 96.5%; in assay [5] (setting [7]), 98.7%.

With `COc1ccc(/C=C/C(=O)c2ccccc2O)cc1`, the GFP response vs DMSO in assay [1] was 96.8% (inactive); in assay [1] (setting [6]) it was 96.7%; in assay [1] (setting [7]) it was 98.8%; in assay [3] it was 102% (inactive). The results for the GFP response relative to DMSO in assay [2], in assay [2] (setting [8]) and in assay [2] (setting [9]) were 102% (inactive), 99.3% and 99.5%, respectively. For the same molecule, the GFP response, % of DMSO was 102% (inactive) in assay [4], 99.3% (inactive) in assay [5], 100% in assay [5] (setting [6]) and 98% in assay [5] (setting [7]).

With `C/C(CCC12CC3CC(CC(C3)C1)C2)=N\NC(N)=S`, the GFP response vs DMSO is 87.9% (inactive) in assay [1], 84.6% in assay [1] (setting [6]), 90.7% in assay [1] (setting [7]) and 98.3% (inactive) in assay [3]. Moreover, the values for the GFP response relative to DMSO in assay [2], in assay [2] (setting [8]) and in assay [2] (setting [9]) were 133% (inactive), 125% and 135%, respectively. Moreover, the GFP response, % of DMSO in assay [4] was 96% (inactive); in assay [5], 89.8% (inactive); in assay [5] (setting [6]) it was 88.1%; in assay [5] (setting [7]), 87.8%.

For `CCN(CC)C(=O)Cn1c(C)c(/C=C/c2cc[n+](C)cc2)c2ccccc21`, the GFP response vs DMSO is 107% (inactive) in assay [1], 106% in assay [1] (setting [6]), 106% in assay [1] (setting [7]) and 126% (inactive) in assay [3]. Also, the GFP response relative to DMSO in assay [2] was 108% (inactive); in assay [2] (setting [8]) it was 110%; in assay [2] (setting [9]), 107%. The GFP response, % of DMSO was 98.6% (inactive) in assay [4], 109% (inactive) in assay [5], 110% in assay [5] (setting [6]) and 105% in assay [5] (setting [7]).

Regarding `CS(=O)(=O)c1nc(-c2ccccc2)cc(C(F)(F)F)n1`, the GFP response vs DMSO in assay [1] was 102% (inactive); in assay [1] (setting [6]), 105%; in assay [1] (setting [7]), 95.9%; in assay [3], 146% (inactive). Also, the GFP response relative to DMSO in assay [2] is 192% (active); in assay [2] (setting [8]), 179%; in assay [2] (setting [9]) it was 189%. Moreover, the GFP response, % of DMSO was 102% (inactive) in assay [4], 95.2% (inactive) in assay [5], 101% in assay [5] (setting [6]) and 86.9% in assay [5] (setting [7]).

Consider `Cc1ccc(/C=C/C(=O)N2CC(C)CC(C)C2)o1` (stereo unspecified), for which the GFP response vs DMSO in assay [1] is 103% (inactive); in assay [1] (setting [6]) it was 105%; in assay [1] (setting [7]) it was 101%; in assay [3], 116% (inactive). The GFP response relative to DMSO in assay [2] was 111% (inactive); in assay [2] (setting [8]), 107%; in assay [2] (setting [9]), 113%. Also, the GFP response, % of DMSO in assay [4] was 105% (inactive); in assay [5], 106% (inactive); in assay [5] (setting [6]), 103%; in assay [5] (setting [7]), 105%.

With `N#C/C(=C\c1c(N(Cc2ccccc2)Cc2ccccc2)nc2ccccn2c1=O)C(N)=O`, the GFP response vs DMSO in assay [1] is 98.4% (inactive); in assay [1] (setting [6]), 99.2%; in assay [1] (setting [7]) it was 98.2%; in assay [3], 102% (inactive). The GFP response relative to DMSO in assay [2] was 99.8% (inactive); in assay [2] (setting [8]), 97.2%; in assay [2] (setting [9]) it was 102%. In addition, the GFP response, % of DMSO is 104% (inactive) in assay [4], 106% (inactive) in assay [5], 101% in assay [5] (setting [6]) and 109% in assay [5] (setting [7]).

For `Cc1ccc(N(C(=O)CCCC(=O)Nc2ccccn2)C(C(=O)NC2CCCC2)c2ccc(O)cc2)cc1C` (stereo unspecified), the GFP response vs DMSO in assay [1] was 98.4% (inactive); in assay [1] (setting [6]), 99%; in assay [1] (setting [7]), 99.8%; in assay [3], 117% (inactive). The GFP response relative to DMSO is 98.7% (inactive) in assay [2], 98.7% in assay [2] (setting [8]) and 98.3% in assay [2] (setting [9]). Moreover, the GFP response, % of DMSO in assay [4] was 111% (inactive); in assay [5] it was 111% (inactive); in assay [5] (setting [6]), 108%; in assay [5] (setting [7]) it was 112%.

With `Cc1ccc(S(=O)(=O)N(CC(=O)NCc2ccncc2)Cc2ccccc2F)cc1`, the GFP response vs DMSO is 97.6% (inactive) in assay [1], 97.1% in assay [1] (setting [6]), 98.5% in assay [1] (setting [7]) and 105% (inactive) in assay [3]. Besides, the GFP response relative to DMSO in assay [2] was 99.2% (inactive); in assay [2] (setting [8]), 99.2%; in assay [2] (setting [9]), 97.2%. Further, the GFP response, % of DMSO in assay [4] is 102% (inactive); in assay [5], 103% (inactive); in assay [5] (setting [6]), 101%; in assay [5] (setting [7]), 102%.

Regarding `COc1ccc(C2CC(c3cccs3)=NN2S(=O)(=O)c2ccc(C)cc2)cc1` (stereo unspecified), the GFP response vs DMSO in assay [1] is 98.7% (inactive); in assay [1] (setting [6]), 99.1%; in assay [1] (setting [7]), 98.6%; in assay [3], 104% (inactive). Besides, the GFP response relative to DMSO is 106% (inactive) in assay [2], 105% in assay [2] (setting [8]) and 107% in assay [2] (setting [9]). The GFP response, % of DMSO in assay [4] is 106% (inactive); in assay [5], 106% (inactive); in assay [5] (setting [6]) it was 106%; in assay [5] (setting [7]) it was 106%.

Consider `CC(=O)c1sc(NC(=O)c2ccco2)nc1-c1ccccc1`, for which the GFP response vs DMSO is 98.4% (inactive) in assay [1], 101% in assay [1] (setting [6]), 96.5% in assay [1] (setting [7]) and 103% (inactive) in assay [3]. In addition, the GFP response relative to DMSO in assay [2] was 107% (inactive); in assay [2] (setting [8]), 101%; in assay [2] (setting [9]), 108%. The GFP response, % of DMSO in assay [4] was 94.9% (inactive); in assay [5] it was 110% (inactive); in assay [5] (setting [6]) it was 112%; in assay [5] (setting [7]), 108%.

For the molecule `COCc1nnc(NC(=O)c2ccc(S(=O)(=O)N(C)C3CCCCC3)cc2)o1`, the GFP response vs DMSO in assay [1] is 97.6% (inactive); in assay [1] (setting [6]) it was 98.6%; in assay [1] (setting [7]), 97.2%; in assay [3], 102% (inactive). For the same molecule, the values for the GFP response relative to DMSO in assay [2], in assay [2] (setting [8]) and in assay [2] (setting [9]) were 103% (inactive), 102% and 104%, respectively. For the same molecule, the GFP response, % of DMSO in assay [4] was 97.8% (inactive); in assay [5], 103% (inactive); in assay [5] (setting [6]), 103%; in assay [5] (setting [7]), 102%.
